Experimental findings from ChEMBL document CHEMBL4043299, “Repurposing a Library of Human Cathepsin L Ligands: Identification of Macrocyclic Lactams as Potent Rhodesain and Trypanosoma brucei Inhibitors” (J Med Chem, 2018) are described below.

Each structure is given as a SMILES string. A value given as a limit tells only on which side of the number the result lay.

For one data set, the target named is Rhodesain (Trypanosoma brucei rhodesiense, UniProt Q95PM0). The data set is described as follows: Inhibition of Trypanosoma brucei rhodesiense rhodesain using Cbz-Phe-Arg-AMC as substrate by fluorimetric method. An outline of the steps:
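Fluorescence-based protease assay. IC50 was converted to Ki by the Cheng-Prusoff equation. Values are the average of two measurements, each run in duplicate.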

Another data set concerns L6. The data set is described as follows: Cytotoxicity against rat L6 cells after 72 hrs by Alamar blue assay. Type of data set: cell-based. In short, it runs like this:
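Rat skeletal myoblast L6 cells, growth inhibition; IC50 as average of at least 2 measurements.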
(In general: Resazurin is reduced to fluorescent resorufin, in cell work by metabolically active cells.)

A short description of data set [1]: Selectivity index, ratio of IC50 for rat L6 cells to IC50 for bloodstream form of Trypanosoma brucei rhodesiense STIB 900. Format: toxicity. Conditions: for selectivity ratio: L6 cells, read-out: Ratio IC50. In short, it runs like this: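 Ratio of L6 cell IC50 to T. b. rhodesiense STIB900 trypomastigote IC50.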
In another data set the target is Procathepsin L (Homo sapiens, UniProt P07711). The data set can be described thus: Inhibition of human CatL using Cbz-Phe-Arg-AMC as substrate measured over 30 mins by fluorimetric method.
Data set [2] can be described thus: Selectivity index, ratio of Ki for human CatL to Ki for Trypanosoma brucei rhodesiense rhodesain. In short, it runs like this:
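Ki from IC50 via Cheng–Prusoff in fluorescence-based protease assay; index = Ki(hCatL)/Ki(RD); Ki as average of two measurements, each in duplicate.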

Data set [3] relates to Trypanosoma brucei rhodesiense. The data set can be described thus: Antitrypanosomal activity against bloodstream form of Trypanosoma brucei rhodesiense STIB 900 assessed as parasite growth inhibition after 72 hrs by Alamar blue assay. Format: functional. In short, it runs like this: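 T. b. rhodesiense STIB900 bloodstream trypomastigotes; cell-growth inhibition read by Alamar blue; IC50 as average of at least 2 measurements.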

Where [4] appears, read: Trypanosoma brucei, STIB 900, 72 h.

Sequence of Rhodesain (Q95PM0 whole entry): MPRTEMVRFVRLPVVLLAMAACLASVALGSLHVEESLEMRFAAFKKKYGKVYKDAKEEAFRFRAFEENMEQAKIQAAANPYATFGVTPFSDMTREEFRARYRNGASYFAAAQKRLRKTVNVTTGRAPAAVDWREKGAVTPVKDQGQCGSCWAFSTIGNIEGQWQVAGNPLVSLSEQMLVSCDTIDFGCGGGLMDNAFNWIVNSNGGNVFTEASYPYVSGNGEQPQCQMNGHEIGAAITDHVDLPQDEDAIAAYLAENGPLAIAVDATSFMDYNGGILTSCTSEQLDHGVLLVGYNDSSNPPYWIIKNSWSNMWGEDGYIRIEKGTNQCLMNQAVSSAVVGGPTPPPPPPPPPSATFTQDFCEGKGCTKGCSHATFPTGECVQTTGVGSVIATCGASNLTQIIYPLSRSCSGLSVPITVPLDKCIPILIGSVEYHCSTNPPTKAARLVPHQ
Sequence of Procathepsin L (P07711 whole entry): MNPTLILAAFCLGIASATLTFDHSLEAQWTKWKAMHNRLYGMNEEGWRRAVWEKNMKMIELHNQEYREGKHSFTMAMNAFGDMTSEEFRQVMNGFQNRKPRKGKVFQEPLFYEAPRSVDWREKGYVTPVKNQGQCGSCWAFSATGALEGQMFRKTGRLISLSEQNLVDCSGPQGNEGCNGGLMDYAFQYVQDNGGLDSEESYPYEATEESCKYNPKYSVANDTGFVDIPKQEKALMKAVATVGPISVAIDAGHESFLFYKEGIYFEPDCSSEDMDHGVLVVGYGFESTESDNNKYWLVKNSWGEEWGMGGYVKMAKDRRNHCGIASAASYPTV

Usually Ki stands for the dissociation constant of the complex between target and ligand, obtained from inhibition or displacement. Low values mean tighter binding, high ones weaker binding. Broadly, the IC50 is the midpoint of a concentration-inhibition curve. Take `N#CC1(NC(=O)[C@@H]2Cc3ccc(c(Cl)c3)OC/C=C/COc3cc4ccccc4cc3C(=O)N2)CC1` (mixture of isomers): the Ki on Rhodesain amounted to 1 nM; on Procathepsin L it was 1.2 nM. Moreover, the 50% inhibitory concentration (IC50) in the data set with L6 (Rattus norvegicus, L6, 72 h) was determined as 43800 nM; in data set [3] (setting [4]), 0.5 nM. Moreover, in data set [1], the selectivity ratio amounted to 87600. Besides, in data set [2], the Ratio Ki came to 1.2.
`N#CC1(NC(=O)[C@@H]2Cc3ccc(c(I)c3)OC/C=C/COc3ccccc3C(=O)N2)CC1` registered a Ki on Rhodesain of 2.5 nM.
As to `N#CC1(NC(=O)[C@@H]2Cc3ccc(c(Cl)c3)OC/C=C/COc3ccc(-c4ccc(F)cc4)cc3C(=O)N2)CC1` (mixture of isomers), the Ki was 2 nM at Rhodesain and 15.5 nM on Procathepsin L. In addition, the IC50 with L6 (Rattus norvegicus, L6, 72 h) is 45300 nM; in data set [3] (setting [4]), 347 nM. The selectivity ratio in data set [1] came to 131. Further, the Ratio Ki in data set [2] turned out to be 7.8.
In the case of `N#CC1(NC(=O)[C@@H]2Cc3ccc(c(I)c3)OC/C=C/COc3cc(C(F)(F)F)ccc3C(=O)N2)CC1` (mixture of isomers), the results for the Ki on Rhodesain and at Procathepsin L were 8.7 nM and 5.6 nM, respectively. In addition, the IC50 in the data set on L6 (Rattus norvegicus, L6, 72 h) stood at 30200 nM; in data set [3] (setting [4]) it was 300 nM. Also, the selectivity ratio in data set [1] was found to be 101. Also, in data set [2], the Ratio Ki was 0.6.
Regarding `CS(=O)(=O)c1ccc2c(c1)C(=O)N[C@H](C(=O)NC1(C#N)CC1)Cc1ccc(c(Cl)c1)OC/C=C/CO2`, the values for the Ki at Rhodesain and on Procathepsin L were 6.1 nM and 3.7 nM, respectively. Further, the IC50 with L6 (Rattus norvegicus, L6, 72 h) was over 100000 nM; in data set [3] (setting [4]), 332 nM. Also, the Ratio Ki in data set [2] was 0.6.
As for `CS(=O)(=O)c1ccc2c(c1)C(=O)N[C@H](C(=O)NC1(C#N)CC1)Cc1ccc(c(Cl)c1)OC[C@H]1O[C@@H]1CO2` (mixture of isomers), the figures for the Ki on Rhodesain and on Procathepsin L were 135 nM and 4.6 nM, respectively. Also, the IC50 was 84700 nM with L6 (Rattus norvegicus, L6, 72 h) and 16900 nM in data set [3] (setting [4]). Moreover, in data set [1], the selectivity ratio was determined as 5. In addition, in data set [2], the Ratio Ki was found to be 0.03.
`N#CC1(NC(=O)[C@@H]2Cc3ccc(c(Cl)c3)OC/C=C/COc3cc(-c4ccc(Cl)nc4)ccc3C(=O)N2)CC1` (mixture of isomers): the Ki is 3 nM on Rhodesain and 7.3 nM on Procathepsin L. Also, the IC50 with L6 (Rattus norvegicus, L6, 72 h) is 6490 nM; in data set [3] (setting [4]), 338 nM. The selectivity ratio in data set [1] came to 19. Moreover, in data set [2], the Ratio Ki is 2.4.
As to `N#CC1(NC(=O)[C@@H]2Cc3ccc(c(-c4cc[nH]n4)c3)OCCCCOc3ccccc3C(=O)N2)CC1`, the Ki was determined as 1090 nM on Rhodesain and 1110 nM at Procathepsin L. The half-inhibitory concentration (IC50) was determined as 86500 nM in the data set on L6 (Rattus norvegicus, L6, 72 h) and 1230 nM in data set [3] (setting [4]). Besides, the selectivity ratio in data set [1] turned out to be 70. Also, the Ratio Ki in data set [2] was 1.
Turning to `N#CC1(NC(=O)[C@@H]2Cc3ccc(c(Cl)c3)OC/C=C/COc3cc(-c4cnn(C(F)F)c4)ccc3C(=O)N2)CC1` (mixture of isomers), the Ki came to 5.4 nM at Rhodesain and 7.4 nM on Procathepsin L. Also, the IC50 with L6 (Rattus norvegicus, L6, 72 h) stood at 44300 nM; in data set [3] (setting [4]), 336 nM. Besides, in data set [1], the selectivity ratio stood at 132. Besides, the Ratio Ki in data set [2] was 1.4.
With `N#CC1(NC(=O)[C@@H]2Cc3ccc(c(-c4cncnc4)c3)OCCCCOc3cc(C(F)(F)F)ccc3C(=O)N2)CC1`, the figures for the Ki at Rhodesain and on Procathepsin L were over 20000 nM and 6390 nM, respectively. Moreover, the IC50 with L6 (Rattus norvegicus, L6, 72 h) is over 100000 nM; in data set [3] (setting [4]) it was 509 nM.
As for `N#CC1(NC(=O)[C@@H]2Cc3ccc(c(Cl)c3)OC/C=C/Cn3cccc(c3=O)C(=O)N2)CC1`, the Ki at Rhodesain and at Procathepsin L was over 20000 nM each time. The IC50 was over 100000 nM in the data set with L6 (Rattus norvegicus, L6, 72 h) and 47800 nM in data set [3] (setting [4]).
Regarding `CC(C)(C)c1cc2nn1CC/C=C/COc1ccc(cc1Cl)C[C@@H](C(=O)NC1(C#N)CC1)NC2=O`, the figures for the Ki at Rhodesain and at Procathepsin L were 18 nM and 2.3 nM, respectively. Moreover, the IC50 is 38500 nM with L6 (Rattus norvegicus, L6, 72 h) and 0.6 nM in data set [3] (setting [4]). For the same molecule, the selectivity ratio in data set [1] was 64200. The Ratio Ki in data set [2] is 0.1.
On to `N#CC1(NC(=O)[C@@H]2Cc3ccc(c(Cl)c3)OC/C=C/CCn3nc(cc3-c3ccccc3)C(=O)N2)CC1`, for which the Ki at Rhodesain amounted to 5.2 nM; on Procathepsin L, 55.7 nM. Moreover, the IC50 in the data set with L6 (Rattus norvegicus, L6, 72 h) is 40000 nM; in data set [3] (setting [4]), 0.6 nM. Also, in data set [1], the selectivity ratio is 66700. Also, the Ratio Ki in data set [2] came to 11.
Turning to `N#CC1(NC(=O)[C@@H]2Cc3ccc(c(Cl)c3)OCC#CCOc3c(F)cc(F)cc3C(=O)N2)CC1` (single isomer, unassigned; atropisomer 2) [listing 1 of 2 here], in data set [2], the Ratio Ki came out at 0.3.
On to `N#CC1(NC(=O)[C@@H]2Cc3ccc(c(Cl)c3)OCC#CCOc3c(F)cc(F)cc3C(=O)N2)CC1` (single isomer, unassigned; atropisomer 1) [listing 1 of 2 here], for which the Ki on Rhodesain was 80.6 nM; at Procathepsin L, 24.1 nM. Besides, the IC50 in the data set on L6 (Rattus norvegicus, L6, 72 h) was determined as 45600 nM; in data set [3] (setting [4]), 8 nM. In addition, the “Ratio IC50” value in data set [1] turned out to be 5700.
As to `N#CC1(NC(=O)[C@@H]2Cc3ccc(c(Cl)c3)OCC#CCOc3c(F)cc(F)cc3C(=O)N2)CC1` (single isomer, unassigned; atropisomer 2) [listing 2 of 2 here], the Ki at Rhodesain amounted to 4.8 nM; on Procathepsin L, 1.2 nM. The IC50 with L6 (l6) came out at 47100 nM; in data set [3] it was 4 nM. Moreover, the “Ratio IC50” value in data set [1] is 11775.
With `Cc1cc2nn1CC/C=C/COc1ccc(cc1Cl)C[C@@H](C(=O)NC1(C#N)CC1)NC2=O` (mixture of isomers), the figures for the Ki at Rhodesain and at Procathepsin L were 52.4 nM and 40.3 nM, respectively. Also, the IC50 is over 100000 nM with L6 (Rattus norvegicus, L6, 72 h) and 6 nM in data set [3] (setting [4]). Besides, the Ratio Ki in data set [2] is 0.8.
On to `N#CC1(NC(=O)[C@@H]2Cc3ccc(c(Cl)c3)OC/C=C/COc3ccccc3C(C(F)(F)F)N2)CC1` (stereo not given in full), for which the Ki stood at 258 nM on Rhodesain and 443 nM on Procathepsin L. The IC50 in data set [3] (setting [4]) was determined as 9500 nM.
For the molecule `N#CC1(NC(=O)[C@@H]2Cc3ccc(c(Cl)c3)OCC#CCOc3c(F)cc(F)cc3C(=O)N2)CC1` (single isomer, unassigned; atropisomer 1) [listing 2 of 2 here], the Ratio Ki in data set [2] was found to be 0.3.
Turning to `N#CC1(NC(=O)[C@@H]2Cc3ccc(c(-c4cccnc4)c3)OCCCCOc3ccccc3C(=O)N2)CC1`, the Ki at Rhodesain was determined as 837 nM; at Procathepsin L, 997 nM. For the same molecule, the IC50 with L6 (Rattus norvegicus, L6, 72 h) was over 100000 nM; in data set [3] (setting [4]) it was 1930 nM. The Ratio Ki in data set [2] came out at 1.2.
As to `N#CC1(NC(=O)[C@@H]2Cc3ccc(c(-c4cccnc4)c3)OCCCCOc3cc(C(F)(F)F)ccc3C(=O)N2)CC1`, the Ki came to 751 nM on Rhodesain and 824 nM on Procathepsin L. The IC50 came out at 72200 nM in the data set on L6 (Rattus norvegicus, L6, 72 h) and 18 nM in data set [3] (setting [4]). Further, in data set [1], the selectivity ratio came out at 4010. In addition, in data set [2], the Ratio Ki is 1.1.
Turning to `N#CC1(NC(=O)[C@@H]2Cc3ccc(c(I)c3)OCCCCOc3cc(C(F)(F)F)ccc3C(=O)N2)CC1`, the Ki at Rhodesain turned out to be 57.4 nM; at Procathepsin L, 5.8 nM. Moreover, the IC50 in the data set with L6 (Rattus norvegicus, L6, 72 h) was found to be 56800 nM; in data set [3] (setting [4]) it was 30 nM. For the same molecule, the selectivity ratio in data set [1] amounted to 1890. In addition, the Ratio Ki in data set [2] came to 0.1.
As for `Cn1cc(-c2cc3ccc2OCCCCOc2cc(C(F)(F)F)ccc2C(=O)N[C@H](C(=O)NC2(C#N)CC2)C3)cn1`, the values for the Ki at Rhodesain and at Procathepsin L were 870 nM and 676 nM, respectively. For the same molecule, the IC50 in the data set with L6 (Rattus norvegicus, L6, 72 h) is over 100000 nM; in data set [3] (setting [4]), 19 nM. Further, the Ratio Ki in data set [2] was found to be 0.8.
